ChEMBL document CHEMBL3576824, “Phenolic diterpenoid derivatives as anti-influenza a virus agents” (ACS Med Chem Lett, 2015)
Calls of active or inactive are those of the source.

system: Influenza A virus; assay: Antiviral activity against oseltamivir/amantadine-resistant Influenza A virus (A/Puerto Rico/8/1934(H1N1)) infected in MDCK cells assessed as protection against virus-induced cytocidal effect after 48 hrs by CellTiter-Glo assay; type: functional, organism-based; settings: Influenza A virus, A/Puerto Rico/8/1934(H1N1), MDCK, 48 h; read-out: EC50
Summary of the method: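 Cytocidal protection assay in MDCK cells. EC50 is the concentration (μM) protecting cells by 50% from the virus's cytocidal effect, given as mean ± SD from at least three independent tests.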

Going from COC(=O)[C@@]1(C)CCC[C@]2(C)c3cc(OC(C)=O)ccc3CC[C@@H]12 to COC(=O)[C@@]1(C)CCC[C@]2(C)c3cc(OC(=O)C(C)C)ccc3CC[C@@H]12, the EC50 rises from 140 nM to 320 nM (2.3-fold). The first is the more potent here.

Compared with COC(=O)[C@@]1(C)CCC[C@]2(C)c3cc(OC(=O)CCC(=O)O)ccc3CC[C@@H]12, COC(=O)[C@@]1(C)CCC[C@]2(C)c3cc(OC(=O)CCCC(=O)O)ccc3CC[C@@H]12 is 2.1-fold higher in EC50: 180 nM for the first, 370 nM for the second. The first is the more potent here.

Going from COC(=O)[C@@]1(C)CCC[C@]2(C)c3cc(OC(=O)CCCCBr)ccc3CC[C@@H]12 to COC(=O)[C@@]1(C)CCC[C@]2(C)c3cc(OC(=O)CCCCCBr)ccc3CC[C@@H]12, the EC50 falls from 420 nM to 190 nM (2.2-fold).

Going from CNC(=O)[C@@]1(C)CCC[C@]2(C)c3cc(O)ccc3CC[C@@H]12 to COC(=O)[C@@]1(C)CCC[C@]2(C)c3cc(O)ccc3CC[C@@H]12, the EC50 falls from > 34800 nM to 160 nM. The second is the more potent here.

First: C[C@]1(C(=O)OCc2ccccc2)CCC[C@]2(C)c3cc(OC(=O)CCC(=O)O)ccc3CC[C@@H]12
Second: C=CC(=O)Oc1ccc2c(c1)[C@@]1(C)CCC[C@](C)(C(=O)OCc3ccccc3)[C@@H]1CC2
The EC50 of the first is higher: > 6500 nM for the first, 480 nM for the second. The second is the more potent here.

Going from COC(=O)[C@@]1(C)CCC[C@]2(C)c3cc(OC(=O)C4CC4)ccc3CC[C@@H]12 to C=CC(=O)Oc1ccc2c(c1)[C@@]1(C)CCC[C@](C)(C(=O)OC)[C@@H]1CC2, the EC50 rises from 150 nM to 640 nM (4.3-fold). The first is the more potent here.

First: COC(=O)[C@@]1(C)CCC[C@]2(C)c3cc(OCCC(=O)O)ccc3CC[C@@H]12
Second: COC(=O)[C@@]1(C)CCC[C@]2(C)c3cc(OC(=O)CCBr)ccc3CC[C@@H]12
The EC50 of the first is higher: > 25000 nM for the first, 210 nM for the second.

C[C@]1(C(=O)O)CCC[C@]2(C)c3cc(O)ccc3CC[C@@H]12 [PODOCARIC ACID] and C[C@]1(C(=O)O)CCC[C@]2(C)c3cc(OC(=O)CCC(=O)O)ccc3CC[C@@H]12 are within 1.5-fold of each other in EC50: 18200 nM for the first, 18700 nM for the second.

Going from NC12CC3CC(CC(C3)C1)C2 [AMANTADINE] to COC(=O)[C@@]1(C)CCC[C@]2(C)c3cc(OC(=O)C(C)F)ccc3CC[C@@H]12 (stereo not given in full), the EC50 falls from > 20000 nM to 150 nM. The second is the more potent here.

First: COC(=O)[C@@]1(C)CCC[C@]2(C)c3cc(OC)ccc3C(=O)C[C@@H]12
Second: COC(=O)[C@@]1(C)CCC[C@]2(C)c3cc(OC)ccc3CC[C@@H]12
The EC50 of the first is 4.9-fold higher: 3600 nM for the first, 730 nM for the second.

First: CCOC(=O)C1=C[C@@H](OC(CC)CC)[C@H](NC(C)=O)[C@@H](N)C1 [OSELTAMIVIR]
Second: COC(=O)[C@@]1(C)CCC[C@]2(C)c3cc(OC(=O)CCCBr)ccc3CC[C@@H]12
The EC50 of the first is higher: > 20000 nM for the first, 570 nM for the second.

First: CC(C)c1c(O)ccc2c1CC[C@H]1C(C)(C)CCC[C@]21C [TOTAROL]
Second: C=CC(=O)Oc1ccc2c(c1)[C@@]1(C)CCC[C@](C)(C(=O)NC)[C@@H]1CC2
The EC50 of the first is lower: 3500 nM for the first, > 29300 nM for the second.

Compound C[C@]1(C(=O)OCc2ccccc2)CCC[C@]2(C)c3cc(O)ccc3CC[C@@H]12 has an EC50 of 1590 nM.

same assay, conditions: mdck

With C[C@]1(C(=O)OCc2ccccc2)CCC[C@]2(C)c3cc(OCCC(=O)O)ccc3CC[C@@H]12 the EC50 was “Not Active”.

system: Influenza A virus; assay: Antiviral activity against oseltamivir/amantadine-resistant Influenza A virus (A/Puerto Rico/8/1934(H1N1)) assessed as inhibition of viral infectivity in MDCK cells at 10 uM after 6 hrs by FITC conjugated anti-NP antibodies/DAPI staining-based confocal microscopic analysis; type: functional, organism-based; settings: not given
Summary of the method: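 MDCK cells were infected at MOI = 1 in the presence of 10 μM compound for 6 h. Infected cells were stained with FITC-conjugated anti-NP antibody, with DAPI as nuclear stain, and imaged by confocal microscopy. Infected cells without compound served as control.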

In the case of COC(=O)[C@@]1(C)CCC[C@]2(C)c3cc(OC(=O)CCBr)ccc3CC[C@@H]12, the inhibition is reported as “Active”.
CC(C)c1c(O)ccc2c1CC[C@H]1C(C)(C)CCC[C@]21C [TOTAROL] was tested, and the inhibition was “Active”.

system: Influenza A virus (A/Puerto Rico/8/1934(H1N1)); assay: Inhibition of oseltamivir/amantadine-resistant Influenza A virus (A/Puerto Rico/8/1934(H1N1)) hemagglutinin-mediated hemolysis of chicken RBC preincubated with virus for 30 mins followed by RBC addition measured after 30 mins by microplate reader analysis; settings: not given
Summary of the method: (§1)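 Erythrocyte-virus-compound mixture incubated at 37 °C for 30 min, then acidified to pH 5.2 with 0.15 M sodium acetate buffer to trigger HA-mediated hemolysis. OD540 of supernatants was measured. Hemolysis without compound is defined as 100%. Values are averages of two independent tests.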

In the case of C=CC(=O)Oc1ccc2c(c1)[C@@]1(C)CCC[C@](C)(C(=O)OC)[C@@H]1CC2, the inhibition is reported as “Dose-dependent effect”.

system: Influenza A virus (A/Puerto Rico/8/1934(H1N1)); assay: Inhibition of oseltamivir/amantadine-resistant Influenza A virus (A/Puerto Rico/8/1934(H1N1)) hemagglutinin-mediated hemolysis of chicken RBC at 10 uM preincubated with virus for 30 mins followed by RBC addition measured after 30 mins by microplate reader analysis; settings: not given; summary of the method: as §1

CCOC(=O)C1=C[C@@H](OC(CC)CC)[C@H](NC(C)=O)[C@@H](N)C1 [OSELTAMIVIR] was tested, and the inhibition was “inactive”.
